Activity calls are given as the source filed them. The rule behind the calls is not given here.
Legend:
Rattus norvegicus [1] = experiment: Dose that inhibits paw swelling by 25% compared with control in carrgeenin rat paw edema assay; assay type: functional
Outline: (§1)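 Rats given glycerides or indomethacin orally 2 h before subplantar injection of 0.1 mL 1.5% carrageenin solution.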

Rattus norvegicus [2] = experiment: Percent changes of hind paw edema and severity scores compared to control animals at 0.8 micro mol/kg/day; assay type: functional
Outline: (§2)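 Adjuvant arthritis in rats: mycobacterial adjuvant injected subcutaneously into the tail; on day 14 animals with definite disease were selected and dosed daily on days 14-25. Hind paw swelling and severity scores (four paws scored) were expressed as % change vs diseased controls. Body weight gain was assessed over days 1-25; + marks significant gain.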

Rattus norvegicus [3] = experiment: Percent changes of hind paw edema and severity scores compared to control animals at 1.6 micro mol/kg/day; assay type: functional; outline: as §2
Rattus norvegicus [4] = experiment: Percent changes of hind paw edema and severity scores compared to control animals at 14.0 micro mol/kg/day; assay type: functional; outline: as §2
Rattus norvegicus [5] = experiment: Gain in the body weight of rat was measured at 14.0 micro mol/kg/day. (+ means significant body weight); assay type: functional, organism-based; outline: as §2
Rattus norvegicus [6] = experiment: Gain in the body weight of rat was measured at 3.3 micro mol/kg/day. (+ means significant body weight); assay type: functional, organism-based; outline: as §2
Rattus norvegicus [7] = experiment: inhibition of swelling in rat paw edema was measured at a dose of 1.6 micro mol/kg/day for days 14-25; assay type: functional; outline: as §2
Rattus norvegicus [8] = experiment: inhibition of swelling in rat paw edema was measured at a dose of 0.8 micro mol/kg/day for days 14-25; assay type: functional; outline: as §2
Rattus norvegicus [9] = experiment: inhibition of swelling in rat paw edema was measured at a dose of 14.0 micro mol/kg/day for days 14-25; assay type: functional; outline: as §2
Rattus norvegicus [10] = experiment: Percent changes of hind paw edema and severity scores compared to control animals at 3.3 micro mol/kg/day; assay type: functional; outline: as §2
Rattus norvegicus [11] = experiment: inhibition of swelling in rat adjuvant-induced arthritis was measured at a dose of 3.3 micro mol/kg/day for days 14-25
Rattus norvegicus [12] = experiment: Percent changes of hind paw edema and severity scores compared to control animals at 0.7 micro mol/kg/day; assay type: functional; outline: as §2
Rattus norvegicus [13] = experiment: Percent changes of hind paw edema and severity scores compared to control animals at 1.4 micro mol/kg/day; assay type: functional; outline: as §2
Rattus norvegicus [14] = experiment: Percent changes of hind paw edema and severity scores compared to control animals at 2.8 micro mol/kg/day; assay type: functional; outline: as §2
Rattus norvegicus [15] = experiment: Percent changes of hind paw edema and severity scores compared to control animals at 7.0 micro mol/kg/day; assay type: functional; outline: as §2
Rattus norvegicus [16] = experiment: Gain in the body weight of rat was measured at 2.8 micro mol/kg/day. (+ means significant body weight); assay type: functional, organism-based; outline: as §2
Rattus norvegicus [17] = organism: Rattus norvegicus; experiment: Dose which produced lesions in 50% of the treated animals; assay type: functional
Outline: (§3)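 Stomachs of rats from the oral carrageenin paw edema study (dosed 2 h before carrageenin) examined for gastric lesions by the Brodie and Hansen method. UD50 is the dose producing lesions in 50% of treated animals.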

Rattus norvegicus [18] = experiment: inhibition of swelling in rat paw edema was measured at a dose of 1.4 micro mol/kg/day for days 14-25; assay type: functional
Outline: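 Rat adjuvant arthritis: adjuvant injected subcutaneously into the tail; after 14 days, only rats with definite disease were treated, with daily doses on days 14-25. Hind paw swelling was expressed as percent change versus diseased controls. Severity was scored on four paws, and body weight gain was followed over days 1-25.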

Rattus norvegicus [19] = experiment: inhibition of swelling in rat paw edema was measured at a dose of 2.8 micro mol/kg/day for days 14-25; assay type: functional; outline: as §2
Rattus norvegicus [20] = experiment: inhibition of swelling in rat paw edema was measured at a dose of 7.0 micro mol/kg/day for days 14-25; assay type: functional; outline: as §2
Rattus norvegicus [21] = experiment: inhibition of swelling in rat paw edema was measured at a dose of 0.7 micro mol/kg/day for days 14-25; assay type: functional; outline: as §2
Rattus norvegicus [22] = experiment: Gain in the body weight of rat was measured at 7.0 micro mol/kg/day. (+ means significant body weight); assay type: functional, organism-based; outline: as §2
[23] = Ratio of UD50 to that of ED25; conditions: read-out: Therapeutic ratio
Rattus norvegicus [24] = experiment: Dose that inhibits paw swelling by 25% compared with control in carrgeenin rat paw edema assay; i = inactive at 26 uM/Kg; assay type: functional, organism-based; outline: as §1
Rattus norvegicus [25] = organism: Rattus norvegicus; experiment: compound was measured as dose which produces lesions in the treated animals.; assay type: functional; outline: as §3
[26] = Ratio of UD50 to that of ED25; assay type: ADME; conditions: read-out: Therapeutic ratio
Outline: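 Therapeutic index calculated as UD50 (dose causing gastric lesions in 50% of rats) divided by ED25 (dose inhibiting carrageenin paw edema by 25%), both from the same oral rat study.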

Rattus norvegicus [27] = experiment: Dose that inhibits paw swelling by 25% compared with control in carrgeenin rat paw edema assay; i = inactive at 18 umol/kg; assay type: functional, organism-based; outline: as §1
Rattus norvegicus [28] = experiment: Percent changes of hind paw edema and severity scores compared to control animals at 11.0 micro mol/kg/day; assay type: functional; outline: as §2
Rattus norvegicus [29] = experiment: Percent changes of hind paw edema and severity scores compared to control animals at 5.6 micro mol/kg/day; assay type: functional; outline: as §2
Rattus norvegicus [30] = experiment: Gain in the body weight of rat was measured at 11.0 micro mol/kg/day. (+ means significant body weight); assay type: functional, organism-based; outline: as §2
Rattus norvegicus [31] = experiment: Gain in the body weight of rat was measured at 5.6 micro mol/kg/day. (+ means significant body weight); assay type: functional, organism-based; outline: as §2
Rattus norvegicus [32] = experiment: inhibition of swelling in rat paw edema was measured at a dose of 11.0 micro mol/kg/day for days 14-25; assay type: functional; outline: as §2
Rattus norvegicus [33] = experiment: inhibition of swelling in rat paw edema was measured at a dose of 5.6 micro mol/kg/day for days 14-25; assay type: functional; outline: as §2

**Q.** For CCCC(=O)OCC(COC(=O)CCC)OC(=O)Cc1c(C)n(C(=O)c2ccc(Cl)cc2)c2ccc(OC)cc12, which ED25 (Rattus norvegicus [1]) is on record?
**A.** Its ED25 is 22 µM/kg.

**Q.** Which ED25 (Rattus norvegicus [1]) does the source give for CCCCCCCCCCCCCCCC(=O)OCC(COC(=O)CCCCCCCCCCCCCCC)OC(=O)Cc1c(C)n(C(=O)c2ccc(Cl)cc2)c2ccc(OC)cc12 here?
**A.** The ED25 was 23 µM/kg.

**Q.** With CCCCCCCCCCCCCCCCCCCC(=O)OCC(COC(=O)CCCCCCCCCCCCCCCCCCC)OC(=O)Cc1c(C)n(C(=O)c2ccc(Cl)cc2)c2ccc(OC)cc12 as the compound, how does the ED25 (Rattus norvegicus [1]) read?
**A.** The ED25 was 38 µM/kg.

**Q.** With COc1ccc2c(c1)c(CC(=O)OCC(O)CO)c(C)n2C(=O)c1ccc(Cl)cc1 (centres undefined) as the compound, how does the Change (Rattus norvegicus [2]) read?
**A.** Its Change is 31%.

**Q.** What about the Change (Rattus norvegicus [3]) of the same compound?
**A.** The Change was 42%.

**Q.** What about the Change (Rattus norvegicus [4]) of the same compound?
**A.** The Change was 53%.

**Q.** And the Change (Rattus norvegicus [5])?
**A.** Its Change is “significant body weight”.

**Q.** And the Change (Rattus norvegicus [6])?
**A.** The Change was “significant body weight”.

**Q.** What about the ED25 (Rattus norvegicus [1]) of the same compound?
**A.** Its ED25 is 5 µM/kg.

**Q.** What about the Inhibition (Rattus norvegicus [7]) of the same compound?
**A.** Its Inhibition is 67%.

**Q.** What about the Inhibition (Rattus norvegicus [8]) of the same compound?
**A.** The Inhibition was 57%.

**Q.** What about the Inhibition (Rattus norvegicus [9]) of the same compound?
**A.** Its Inhibition is 76%.

**Q.** What about the Change (Rattus norvegicus [10]) of the same compound?
**A.** Its Change is 55%.

**Q.** What about the Inhibition (Rattus norvegicus [11]) of the same compound?
**A.** Its Inhibition is 73%.

**Q.** What does the source list for COc1ccc2c(c1)c(CC(=O)O)c(C)n2C(=O)c1ccc(Cl)cc1 [INDOMETHACIN]?
**A.** Change (Rattus norvegicus [12]): 25%; Change (Rattus norvegicus [13]): 33%; Change (Rattus norvegicus [14]): 56%; Change (Rattus norvegicus [15]): 74%; Change (Rattus norvegicus [16]): Active; ED25 (Rattus norvegicus [1]): 5 µM/kg; UD50 (Rattus norvegicus [17]): 10 µM/kg; Inhibition (Rattus norvegicus [18]): 57%; Inhibition (Rattus norvegicus [19]): 76%; Inhibition (Rattus norvegicus [20]): 75%; Inhibition (Rattus norvegicus [21]): 37%; Change (Rattus norvegicus [22]): Active; selectivity ratio [23]: 2

**Q.** Which ED25 (Rattus norvegicus [24]) does the source give for COc1ccc2c(c1)c(CC(=O)OCC(O)COC(=O)Cc1c(C)n(C(=O)c3ccc(Cl)cc3)c3ccc(OC)cc13)c(C)n2C(=O)c1ccc(Cl)cc1 here?
**A.** Its ED25 is “inactive”.

**Q.** For COc1ccc2c(c1)c(CC(=O)OC(CO)CO)c(C)n2C(=O)c1ccc(Cl)cc1, which ED25 (Rattus norvegicus [1]) is on record?
**A.** Its ED25 is 21 µM/kg.

**Q.** Which Change (Rattus norvegicus [2]) does the source give for COc1ccc2c(c1)c(CC(=O)OC(COC(C)=O)COC(C)=O)c(C)n2C(=O)c1ccc(Cl)cc1 here?
**A.** The Change was 25%.

**Q.** What about the Change (Rattus norvegicus [3]) of the same compound?
**A.** The Change was 28%.

**Q.** And the Change (Rattus norvegicus [4])?
**A.** The Change was 60%.

**Q.** What about the Change (Rattus norvegicus [5]) of the same compound?
**A.** Its Change is “significant body weight”.

**Q.** And the Change (Rattus norvegicus [6])?
**A.** Its Change is “significant body weight”.

**Q.** And the ED25 (Rattus norvegicus [1])?
**A.** Its ED25 is 14 µM/kg.

**Q.** What about the Inhibition (Rattus norvegicus [7]) of the same compound?
**A.** Its Inhibition is 50%.

**Q.** What about the UD50 (Rattus norvegicus [25]) of the same compound?
**A.** Its UD50 is 67 µM/kg.

**Q.** What about the Inhibition (Rattus norvegicus [8]) of the same compound?
**A.** Its Inhibition is 43%.

**Q.** What about the selectivity ratio [26] of the same compound?
**A.** The selectivity ratio was 5.

**Q.** And the Inhibition (Rattus norvegicus [9])?
**A.** The Inhibition was 79%.

**Q.** And the Change (Rattus norvegicus [10])?
**A.** The Change was 55%.

**Q.** What about the Inhibition (Rattus norvegicus [11]) of the same compound?
**A.** The Inhibition was 72%.

**Q.** Which ED25 (Rattus norvegicus [1]) does the source give for COc1ccc2c(c1)c(CC(=O)OCC(CO)OC(=O)Cc1c(C)n(C(=O)c3ccc(Cl)cc3)c3ccc(OC)cc13)c(C)n2C(=O)c1ccc(Cl)cc1 (centres undefined) here?
**A.** Its ED25 is 31 µM/kg.

**Q.** Which ED25 (Rattus norvegicus [27]) does the source give for COc1ccc2c(c1)c(CC(=O)OCC(COC(=O)Cc1c(C)n(C(=O)c3ccc(Cl)cc3)c3ccc(OC)cc13)OC(=O)Cc1c(C)n(C(=O)c3ccc(Cl)cc3)c3ccc(OC)cc13)c(C)n2C(=O)c1ccc(Cl)cc1 here?
**A.** Its ED25 is “inactive”.

**Q.** For CCCCCCCC(=O)OCC(COC(=O)CCCCCCC)OC(=O)Cc1c(C)n(C(=O)c2ccc(Cl)cc2)c2ccc(OC)cc12, which ED25 (Rattus norvegicus [1]) is on record?
**A.** The ED25 was 12 µM/kg.

**Q.** Which ED25 (Rattus norvegicus [1]) does the source give for CCCCCCCCCC(=O)OCC(COC(=O)CCCCCCCCC)OC(=O)Cc1c(C)n(C(=O)c2ccc(Cl)cc2)c2ccc(OC)cc12 here?
**A.** Its ED25 is 18 µM/kg.

**Q.** Which Change (Rattus norvegicus [13]) does the source give for CCCCCCCCCCCC(=O)OCC(COC(=O)CCCCCCCCCCC)OC(=O)Cc1c(C)n(C(=O)c2ccc(Cl)cc2)c2ccc(OC)cc12 here?
**A.** The Change was 30%.

**Q.** And the Change (Rattus norvegicus [28])?
**A.** Its Change is 74%.

**Q.** And the Change (Rattus norvegicus [14])?
**A.** The Change was 41%.

**Q.** And the Change (Rattus norvegicus [29])?
**A.** Its Change is 53%.

**Q.** What about the Change (Rattus norvegicus [30]) of the same compound?
**A.** Its Change is “significant body weight”.

**Q.** And the Change (Rattus norvegicus [31])?
**A.** The Change was “significant body weight”.

**Q.** What about the ED25 (Rattus norvegicus [1]) of the same compound?
**A.** Its ED25 is 13 µM/kg.

**Q.** And the UD50 (Rattus norvegicus [17])?
**A.** Its UD50 is 78 µM/kg.

**Q.** And the Inhibition (Rattus norvegicus [18])?
**A.** The Inhibition was 30%.

**Q.** What about the Inhibition (Rattus norvegicus [32]) of the same compound?
**A.** Its Inhibition is 73%.

**Q.** And the Inhibition (Rattus norvegicus [19])?
**A.** Its Inhibition is 70%.

**Q.** And the Inhibition (Rattus norvegicus [33])?
**A.** The Inhibition was 63%.

**Q.** What about the selectivity ratio [23] of the same compound?
**A.** Its selectivity ratio is 6.
